Assay results from different studies.
Target: Serine/threonine-protein kinase MARK1 (MARK1, Homo sapiens, UniProt Q9P0L2)

SMILES | test | conditions | quantity | value
Cc1ccc(Nc2nccc(N(C)c3ccc4c(C)n(C)nc4c3)n2)cc1S(N)(=O)=O | enzyme activity, inhibitor | 0.3 µM | inhibition | 19%
CS(=O)(=O)NCC[C@H](NC(=O)c1cncc2c1cnn2-c1ccc(F)cc1)c1ccnc(S(C)(=O)=O)c1 | cell-free assay, competition with immobilised ligand | 1 µM | remaining binding | 92%
Cc1ccc(NC(=O)c2ccc(C)c(C(F)(F)F)c2)cc1C#Cc1nn(C2CCC(O)CC2)c2ncnc(N)c12 (centres unmarked) | cell-free assay | 10 µM | remaining signal | 94%
NS(=O)(=O)c1ccc(CNc2nc(Nc3cccc(NC(=O)N4CCCC4)c3)ncc2C2CC2)cc1 | enzyme activity, inhibitor, radiometric | 1 µM | remaining activity | 94%
O=C1Nc2ccc(Cl)cc2C1=Cc1cc(Cl)c(O)c(Cl)c1 | cell-free assay | 0.5 µM | remaining signal | 89.5%
C[C@H](c1ccnc(Nc2nc3ccc(-c4cc(N(C)C)ncn4)cc3[nH]2)c1)N1CCN(C(=O)CC(F)(F)F)CC1 | cell-free assay, competition with immobilised ligand | 0.1 µM | remaining binding | 100%
O=C(NCCCNc1nc(Nc2cccc(NC(=O)N3CCCC3)c2)ncc1I)c1cccs1 | enzyme activity, inhibitor, radiometric | 1 µM | remaining activity | -5%
CCCS(=O)(=O)Nc1ccc(F)c(C(=O)c2c[nH]c3ncc(-c4ccc(Cl)cc4)cc23)c1F | enzyme activity, inhibitor | 1 µM | inhibition | < 10%
N#CCCc1ccc2c(c1)-c1[nH]c3ccc([N+](=O)[O-])cc3c1CC(=O)N2 | cell-free assay | 0.5 µM | remaining signal | 67.4%
COc1cc2ncnc(Nc3ccc(Oc4ccccc4)c(C)c3C)c2cc1OC | enzyme activity, inhibitor | 1 µM | inhibition | 2%
CO[C@@H](C)c1c(Nc2ccc([C@@H](N(C)C(=O)C3CCS(=O)(=O)CC3)C(F)(F)F)cc2)cnc2cc(Cl)nn12 | cell-free assay, competition with immobilised ligand | 1 µM | remaining binding | 81%
Cc1ncc([N+](=O)[O-])n1C(=NO)c1ccccc1C(F)(F)F | enzyme activity, inhibitor | 10 µM | inhibition | 34.2%
Cc1nn(CC(F)(F)F)cc1Nc1nccc(NCc2ccc(S(N)(=O)=O)cc2)n1 | enzyme activity, inhibitor, radiometric | 1 µM | remaining activity | 107%
CSc1cccnc1N1CCN(Cc2nc3ccccc3[nH]2)CC1 | cell-free assay, competition with immobilised ligand | 1 µM | remaining binding | 100%
C[S+]([O-])c1ccc(-c2nc(-c3ccncc3)c(-c3ccc(F)cc3)[nH]2)cc1 (centres unmarked) | cell-free assay | 0.5 µM | remaining signal | 105%
C=CC(=O)Nc1cc(Nc2nccc(Nc3cc(Cl)c(F)cc3C(C)(C)O)n2)c(OC)cc1N1CC[C@@H](N(C)C)C1 | enzyme activity, inhibitor | 1 µM | inhibition | 4%

SMILES | test | conditions | quantity | value
O=C1NC(=O)c2cc(Nc3ccc(F)cc3)c(Nc3ccc(F)cc3)cc21 | cell-free assay | 0.5 µM | remaining signal | 98.9%
O=C(Nc1cccc(Nc2ncc(Br)c(NCCc3cnc[nH]3)n2)c1)N1CCCC1 | enzyme activity, inhibitor, radiometric | 1 µM | remaining activity | -4%
CNc1cccc2cc(C(=O)Nc3ccc(C(=O)O)cc3)c(=O)[nH]c12 | enzyme activity, inhibitor | 10 µM | inhibition | -26%
CCCCN(CCCC)C(=O)CN1C[C@@H](c2cc(OC)c3c(c2)OCO3)[C@H](C(=O)O)[C@H]1CC(C)(C)CCC | cell-free assay, competition with immobilised ligand | 1 µM | remaining binding | 88.7%
Cc1nn(CC(F)(F)F)cc1Nc1ncc(C2CC2)c(NCCc2c[nH]cn2)n1 | enzyme activity, inhibitor, radiometric | 1 µM | remaining activity | 71%
Cc1cc(NC(=O)c2cccc3cc(-c4cccc5[nH]nc(N)c45)ccc23)ccc1F | enzyme activity, inhibitor | 0.1 µM | activity vs control | 133%
C[C@@H](c1cccc(C#N)c1)n1cc(Cl)cc(C(N)=O)c1=N | cell-free assay, competition with immobilised ligand | 1 µM | remaining binding | 100%
NS(=O)(=O)c1ccc(CNc2nc(Nc3cccc(NC(=O)N4CCCC4)c3)ncc2Br)cc1 | enzyme activity, inhibitor, radiometric | 1 µM | remaining activity | 57%
CNC(=O)c1cc(Oc2ccc(NC(=O)Nc3ccc(Cl)c(C(F)(F)F)c3)cc2)ccn1 | enzyme activity, inhibitor | 10 µM | inhibition | 8%
COc1cc(-c2cn(C3CCc4ccccc4N(CC(F)(F)F)C3=O)nn2)ccc1-n1ccc(C)n1 (centres unmarked) | cell-free assay, competition with immobilised ligand | 1 µM | remaining binding | 99%
FC(F)(F)Oc1cccc(-c2cnc3ccc(-c4ccncc4)nn23)c1 | enzyme activity, inhibitor, radiometric | 1 µM | activity vs control | 92%
CC(=O)C1=C(C)N(c2cccc(C(F)(F)F)c2)C(=O)N[C@@H]1c1ccc(C#N)nc1 | cell-free assay, competition with immobilised ligand | 1 µM | remaining binding | 100%
CN1CCc2cc(Nc3ncc(C4CC4)c(NCCCNC(=O)C4CCC4)n3)ccc2C1 | enzyme activity, inhibitor, radiometric | 1 µM | remaining activity | -1%
Cc1sc(C(=O)NC2COC2)cc1-n1cc(NC(=O)Nc2c(F)cccc2Cl)cn1 | enzyme activity, inhibitor | 10 µM | remaining activity | 95.3%
CCN(CC)CCNC(=O)c1c(C)[nH]c(/C=C2\C(=O)Nc3ccc(F)cc32)c1C | enzyme activity, inhibitor | 10 µM | inhibition | 92%
O=C(NCCCNc1nc(Nc2cccc(NC(=O)N3CCCC3)c2)ncc1C1CC1)C1CCC1 | enzyme activity, inhibitor, radiometric | 1 µM | remaining activity | -4%
